# Data published in PubChem BioAssay AID2292 (The Scripps Research Institute Molecular Screening Center, 2010).
# Some of the results follow. Values without a mark were called inactive. Activity calls are given as the source filed them.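 The calls were made as follows: active = mean inhibition across replicates above a set limit taken from the earlier primary screen (cut at about 28% in these data); inactive = the rest.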
# Tested on: Epstein-Barr virus nuclear antigen 1 (EBNA-1) DNA-binding domain, Human herpesvirus 4
# Assay: blockers of EBV EBNA-1 DNA binding – biochemical, fluorescence polarization, triplicate, confirmation (AID 2292);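 also: plate controls were EBNA-1 protein with DMSO for no effect and wells lacking EBNA-1 for full effect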
# Conditions: Recombinant EBNA-1 DBD, Cy5-DNA fluorescence polarization; at 14.8 µM; stronger effect = higher value
# Outline: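 Test system: E. coli-made EBNA-1 DBD, residues 448-610. Compound dosing: one dose, 14.8 µM. Reagent: 10 nM Cy5 DNA hairpin. Detection: fluorescence polarization, excitation 620 nm, emission 688 nm. Repeats: each compound tested in triplicate. Schedule: Protein-probe premix 30 min, compound exposure 1 h, room temperature. Medium: Tris-NaCl buffer, pH 7.4.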
row,Compound,inhibition
1,Cc1ccc(O)c(/C=N/NC(=O)COc2ccc3c(C)cc(=O)oc3c2)c1,-12.4%
2,CCOc1cccc(SCc2noc(C(=O)NC(C)C)c2C(=O)O)c1,-11.1%
3,O=C(Nc1ccc2ccccc2c1)Nc1ccc2snnc2c1,142% (active)
4,O=C(COc1ccc(/C=N/NC(=O)c2ccc(O)cc2)cc1)Nc1ccc([N+](=O)[O-])cc1,51.1% (active)
5,COc1ccc(-c2ccc(Nc3ccc(S(=O)(=O)N4CCCC4)cc3)nn2)cc1OC,-1.8%
6,Cc1ccc(-c2nn(-c3ccccc3)cc2/C=C2\SC(=S)N(CCCCCC(=O)O)C2=O)o1,16.8%
7,CCC(=O)Nc1ccc(C(=O)Nc2ccc3c(c2)C(=O)N(CC2CCCO2)C3=O)cc1 (stereo unspecified),58.2% (active)
8,COc1ccc(C(=O)Nc2cccc(NC(=O)c3ccc(OC)cc3OC)n2)c(OC)c1,31.9% (active)
9,CCOc1ccc(NC(=O)c2ccc(NC(=O)COC(=O)c3ccc(NC(=O)CC#N)cc3)cc2)cc1,3.81%
10,N#Cc1ccc(N2Cc3ccccc3/C2=N/C(=O)Nc2ccc(Cl)cc2)cc1,67.7% (active)
11,C/C(=N\N=C(N)N)c1ccc(Cl)cc1,2.77%
12,CCOc1ccc(OCC)c(NC(=O)C(NS(=O)(=O)c2ccc3c(c2)oc(=O)n3C)C(C)C)c1 (stereo unspecified),62.8% (active)
13,Cc1ccc(C(=O)NNC(=O)c2cc3cc4ccccc4nc3s2)cc1,29.3% (active)
14,N#Cc1nc(N)nc(N(c2ccccc2)c2ccccc2)n1,-5.35%
15,Nc1nnc(SCC(=O)Nc2ccc3nc(SCC(=O)Nc4ccccc4)sc3c2)s1,24.9%
16,COc1ccc(CNc2nc3c(c(=O)[nH]c(=O)n3C)n2Cc2ccccc2)cc1,7.27%
17,COc1ccc(C(=O)CSc2nnc(NC(=O)C3CC(=O)N(c4cccc(OC)c4)C3)s2)cc1 (stereo unspecified),52.3% (active)
18,COc1ccc(CCNC(=S)N2CCN(S(=O)(=O)c3ccc(F)cc3)CC2)cc1,3.15%

row,Compound,inhibition
1,CCc1nccn1S(=O)(=O)c1cccc([N+](=O)[O-])c1,1.11%
2,Nc1ccc(S(=O)(=O)Nc2nccc(/C=C/c3ccc(Br)s3)n2)cc1,8.99%
3,Cc1[nH]n(C(N)=S)c(=O)c1N=Nc1ccc(Cl)cc1Cl,-9.96%
4,COC(=O)CSc1nc(C)c2ccc(OC)cc2n1,-0.23%
5,O=C(Nc1cccc(NC(=O)c2ccc(Br)cc2)c1)c1ccccc1,20.8%
6,O=C(CCCn1c(SCC(=O)c2ccc(F)cc2)nc2ccccc2c1=O)NCc1ccco1,16.5%
7,Cc1cccc(NC(=O)Cn2c(=O)n(Cc3ccccc3)c(=O)c3c(C)c(C)sc32)c1,5.76%
8,CC(=O)c1c(C)[nH]c(C(=O)OCC(=O)Nc2sc3c(c2C#N)CCCC3)c1C,25.9%
9,COc1ccc(C)cc1NC(=O)NCc1ccccn1,-7.1%
10,COc1ccc(NC(=O)NCc2ccc3c(c2)OCO3)c(OC)c1,57% (active)
11,CC(=O)Nc1ccc(S(=O)(=O)NCC(=O)OCc2cc(=O)oc3ccc4ccccc4c23)cc1,5.47%
12,CCOc1cccc(NC(=O)Cn2nc(-c3ccc4c(c3)OCCO4)ccc2=O)c1,64.7% (active)
13,Cc1cccc(N(CC(=O)Nc2ccc(-c3nc4ccc(C)cc4s3)cc2)S(C)(=O)=O)c1,12.2%
14,CCOC(=O)c1ccc(NC(=O)C2CC(=O)Nc3nc4ccccc4n32)cc1 (stereo unspecified),61% (active)
15,CCOc1[nH]n(-c2ccc(Cl)cc2)c(=O)c1C=Nc1ccc(O)cc1,-11.1%
16,COc1ccc(-c2nonc2NC(=O)c2oc3ccc(F)cc3c2C)cc1OC,58.1% (active)
17,COC(=O)C1=CN(Cc2ccc(OC)cc2)C=C(C(=O)OC)C1c1ccc(O)c(OC)c1,37.1% (active)
18,CCOc1ccc(C(=O)NC(=S)Nc2ccc(NC(=O)C(C)C)cc2)cc1[N+](=O)[O-],55.5% (active)
